From PMC4242840 (The Journal of Cell Biology, 2014)

Assays:
Assay type in all cases: cell-based, Saccharomyces cerevisiae
RPL5 shuffle strain = experiment: complementation of rpl5Δ; settings: SDC+FOA, 30°C, 5 d
pre-60S particles = experiment: affinity purification of Rpl5-FTpA constructs; settings: Flag-TEV-ProtA bait
Method in brief: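 Rpl5 variants tagged with Flag-TEV-ProtA were purified from a 2-liter yeast culture pellet. Steps: IgG-Sepharose 90 min, TEV elution 120 min, FLAG beads 45 min, FLAG-peptide elution. Eluates were run alongside pre-60S particles purified via Nsa2-FTpA and FTpA-Rsa4, then analysed by SDS-PAGE and Western blot.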

[1] = tested on: intracellular localization in yeast; experiment: in vivo localization of Rpl5-GFP; settings: GFP fusion, wild-type strain, fluorescence microscopy
Method in brief: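 A wild-type strain carried plasmid-borne Rpl5-GFP or Rpl5 Δloop2+3-GFP. Cells were grown to ~OD 0.5 in selective medium at 30°C, harvested and washed in water. They were imaged by fluorescence microscopy at room temperature (100×, NA 1.4 oil objective, EGFP filter set).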

B1: Rpl5Δloop2+3 (protein)
chain: MAFQKDAKSSAYSSRFQTPFRRRREGKTDYYQRKRLVTQHKAKYNTPKYRLVVRFTNKDIICQIISSTITGDVVLAAAYSHELPRYGITHGLTNWAAAYATGLLIARRTLQKLGLDETYKGPRPFKVFLDIGLQRTTTGARVFGALKGASDGGLYVPHSENRFPGWDRIFGGHVSQYMEELADDDEERFSELFKGYLADDIDADSLEDIYTSAHEAIRADPAFKPTEKKFTKEQYAAESKKYRQTKLSKEERAARVAAKIAALAGQQ
RPL5 shuffle strain
  growth / viability (complementation): lethal phenotype
pre-60S particles
  co-purified Spb1 and Nop2: enriched
  co-purified particles / Syo1: recovered its import factor Syo1 ([Kressler et al., 2012a]) and pre-60S particles
pre-60S particles; SDS-PAGE and Western blot
  co-purified Nsa2: normal amounts of Nsa2
  co-purified Rpl10 (uL16): lacked Rpl10 (uL16)
  co-purified Rsa4: reduced levels of Rsa4
[1]
  intracellular localization: accumulated inside the nucleus
